Measured values published in ChEMBL document CHEMBL1151165, “Characterization of the preferred stereochemistry for the neuropharmacologic actions of antillatoxin” (J Nat Prod, 2004).

Tests used:
[1] = Cytotoxicity against mouse Neuro2a cells; format: cell-based, N2a; conditions: read-out: LD50 (the source's name)
[2] = Increase in cytoplasmic calcium influx in Sprague-Dawley rat CGN cells by FLIPR; format: cell-based
In short: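 Cytoplasmic Ca2+ in cerebellar granule cells was followed by fluo-3 fluorescence, with basal fluorescence (about 4000 units) subtracted. The response is the integrated fluorescence area under the curve, plotted against compound concentration.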

[3] = Cytotoxicity in Sprague-Dawley rat CGN cells assessed as LDH release after 2 hrs; format: cell-based
In short: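 Rat cerebellar granule cells, 11-13 days in culture, exposed 2 h to the compound across a concentration range. LDH efflux into the culture medium was measured, and pEC50 was taken from concentration-response curves. Two separate experiments, each in triplicate, mean ± SEM.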

Carassius auratus = experiment: Ichthyotoxicity against Carassius auratus; format: organism-based; conditions: in vivo
[4] = Increase in extracellular acidification rate in Sprague-Dawley rat CGN cells by cytosensor microphysiometer; format: cell-based
In short: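 Cerebellar granule neurons were cultured on porous polycarbonate membranes, and extracellular acidification rate was monitored by microphysiometry over a range of concentrations. Peak acidification rate is expressed as percent of basal proton efflux. Two separate experiments, each in duplicate, mean ± SEM.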

[5] = Cytotoxicity in Sprague-Dawley rat CGN cells assessed as LDH release after 2 hrs in presence of 1 uM tetrodotoxin; format: cell-based
[6] = Cytotoxicity in Sprague-Dawley rat CGN cells assessed as LDH release at 100 nM after 2 hrs in presence of 1 uM tetrodotoxin; format: cell-based; conditions: 0.1 µM
[7] = Increase in extracellular acidification rate in Sprague-Dawley rat CGN cells at 100 nM by cytosensor microphysiometer; format: cell-based; conditions: 0.1 µM

| SMILES | CC50 [1] [µM] | Activity [2] | EC50 ([3]; read-out: EC50) [µM] | Activity (Carassius auratus) | Activity [4] [µM] | Activity [5] | Activity [6] | EC50 ([3]; read-out: pEC50 (converted)) [µM] | Activity [7] [%] |
| --- | --- | --- | --- | --- | --- | --- | --- | --- | --- |
| C=C1CC(=O)N[C@@H](C)C(=O)N(C)[C@@H](C(C)C)C(=O)NCC(=O)O[C@H](/C(C)=C/C(C)=C/C(C)(C)C)[C@H]1C | 10 | Dose-dependent effect and tde | – | – | – | – | – | – | – |
| C=C1CC(=O)N[C@@H](C)C(=O)N(C)[C@@H](C(C)C)C(=O)NCC(=O)O[C@@H](/C(C)=C/C(C)=C/C(C)(C)C)[C@H]1C | 5 | Dose-dependent effect and tde | – | – | – | – | – | – | – |
| C=C1CC(=O)N[C@@H](C)C(=O)N(C)[C@@H](C(C)C)C(=O)NCC(=O)O[C@H](/C(C)=C/C(C)=C/C(C)(C)C)[C@@H]1C | 10 | Dose-dependent effect and tde | 8.1 | Non-toxic | 5 | – | – | – | – |
| C=C1CC(=O)N[C@@H](C)C(=O)N(C)[C@@H](C(C)C)C(=O)NCC(=O)O[C@@H](/C(C)=C/C(C)=C/C(C)(C)C)[C@@H]1C [ANTILLATOXIN] | 0.18 | Dose-dependent effect and tde | 0.042 | 0.1 µM | 0.041 | Non-toxic | Non-toxic | 0.0457 | 300 |
